Bioassay records from PubChem BioAssay.
RAM network inh: inhibitors of the yeast RAM network, primary screen, dse1pr::URA3 reporter, 5-FOA selection; S. cerevisiae dse1pr::URA3 reporter, 5-FOA growth OD615, 2 d; analog-sensitive cbk1-as2 kinase mutant strain; inhibition, % at 50 µM; 190,000 tested, 1.8% active;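 active means inhibition above a set limit, 3 SD over mean compound inhibition, cut at about 8.4% in these data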;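 further: 0% = DMSO-only wells with no growth and 100% = 10 µM 1-NA-PP1 full growth; inhibition rescues growth on 5-FOA so higher OD means more RAM inhibition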
ABCB1 block: ABCB1 efflux pump inhibitors, primary screen, cell-based, multiplex, flow cytometry, ABCG2 counter-screen | ATP-dependent translocase ABCB1 (Homo sapiens), P08183 | CCRF-Adr cells, JC-1 efflux | inhibition, % at 6.6 µM | 190,000 tested, 0.067% active | AID 1326, 2008; in the data active means inhibition above about 40%;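 further: 0% = vehicle and 100% = reference inhibitor; higher value means more JC-1 retained so stronger ABCB1 efflux block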
WT yeast gro inh: growth inhibition of WT strain, primary screen, mitochondrial fusion inhibitor project, WT and mutant strains, chemical genetic; mitochondrial fusion phenotypic screen; inhibition, % at 10 µM; 190,000 tested, 2.1% active; AID 1362, 2008; in the data active means inhibition above about 58%; tested in S. cerevisiae
L major viab: Leishmania major promastigote growth inhibition, primary screen | Leishmania major promastigotes, resazurin fluorescence viability | inhibition, % at 10 µM | 200,000 tested, 9% active | AID 1063, 2008; in the data active means inhibition above about 50%;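 further: promastigotes grown with compound for 44 hours at 28 °C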
ABCG2 inh: ABCG2 efflux pump inhibitors, primary screen, multiplex with ABCB1, IgMXP3 cells, flow cytometry; Broad substrate specificity ATP-binding cassette transporter ABCG2 (Homo sapiens), Q9UNQ0; JC-1 efflux; inhibition, % at 6.6 µM; 190,000 tested, 0.1% active;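 active means inhibition above 80%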;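 further: 0% = DMSO and 100% = nicardipine control wells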
Target sequence (Q9UNQ0 whole entry, looked up): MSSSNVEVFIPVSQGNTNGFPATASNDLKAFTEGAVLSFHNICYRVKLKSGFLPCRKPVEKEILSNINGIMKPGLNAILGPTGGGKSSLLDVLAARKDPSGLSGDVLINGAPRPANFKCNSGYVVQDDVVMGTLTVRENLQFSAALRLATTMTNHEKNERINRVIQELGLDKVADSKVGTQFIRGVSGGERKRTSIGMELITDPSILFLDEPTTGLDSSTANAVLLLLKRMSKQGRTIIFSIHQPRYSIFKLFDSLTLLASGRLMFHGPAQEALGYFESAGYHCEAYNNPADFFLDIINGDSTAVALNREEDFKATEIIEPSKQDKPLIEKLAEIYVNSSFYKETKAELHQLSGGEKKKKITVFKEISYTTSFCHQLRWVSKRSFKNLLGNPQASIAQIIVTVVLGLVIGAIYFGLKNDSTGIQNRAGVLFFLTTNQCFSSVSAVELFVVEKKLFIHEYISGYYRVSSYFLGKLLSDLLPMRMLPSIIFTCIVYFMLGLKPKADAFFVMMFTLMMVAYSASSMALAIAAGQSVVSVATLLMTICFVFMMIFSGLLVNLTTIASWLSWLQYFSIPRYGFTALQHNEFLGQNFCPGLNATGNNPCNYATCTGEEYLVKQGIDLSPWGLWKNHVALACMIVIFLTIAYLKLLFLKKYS
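Test system: IgMXP3 (ABCG2) plus far-red-tagged CCRF-Adr (ABCB1) cells. Reagent: JC-1 dye as substrate. Timing: 10 min exposure at 25 °C with rotation, no wash. Measured by: flow cytometric JC-1 green MFI at 530 nm. Read-out: percent efflux inhibition, scaled nicardipine 100% to DMSO 0%. Control set: nicardipine and DMSO wells.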
An asterisk follows results filed as active; . = no result shown. This is a sample that favours compounds with a hit; in the whole collection about 12% have one here.

SMILES	RAM network inh	ABCB1 block	WT yeast gro inh	L major viab	ABCG2 inh
COc1ccccc1CN1C[C@@H]2C[C@@H](c3ccc4nsnc4c3)N3CCC[C@@]23C1=O	3.1	3.2	9.1	67.4*	4.2
Oc1ccc(CCC2CCCCN2Cc2nc(C3CC3)no2)cc1 (configuration not stated)	0.8	0.7	-21.1	-3.2	2.3
Cc1ccc(C(=O)N/C(=C\c2ccc(-c3ccc(Cl)cc3)o2)C(=O)NCCCN(C)C)cc1	-0.7	0.1	4.2	100.7*	0.4
Clc1cccc(Cl)c1/C=C/c1nc2ccccc2[nH]1	0.8	2.0	81.4*	98.2*	23.7
CN(C)S(=O)(=O)N1CCC(CO)(CCc2ccccc2)CC1	3.1	0.2	-6.7	-5.2	0.1
Cc1ccc(C)c(NC(=O)CN(C)C(=O)COc2ncnc3sccc23)c1	1.1	-0.4	-15.4	58.5*	-2.1
Cc1ccc(NC(=O)c2ccc(Cn3cc([N+](=O)[O-])cn3)cc2)c(C)c1	0.9	1.2	-12.7	-9.2	6.1
CCCN(CCC)C(=O)CC(c1ccccc1)c1cc(C)ccc1O (configuration not stated)	2.4	1.3	23.2	14.3	4.7
COC(=O)c1cn(CCOc2ccc(C)cc2)c2ccccc12	6.2	-0.1	44.5	1.1	0.5
O=C(Nc1nccs1)c1cccc(NC(=O)c2ccco2)c1	3.7	0.0	-5.0	97.3*	15.2
COc1ccc(C(c2c(O)ccc3ccccc23)N2CCOCC2)c(OC)c1 (configuration not stated)	0.7	-0.8	-5.3	59.8*	-2.1
NNC(=O)/C(=C/c1cccs1)NC(=O)c1ccccc1Cl	0.8	-0.1	-9.9	-4.2	-0.2
COc1cccc(C2C(C(=O)OCc3ccccc3)=C(C)Nc3ncnn32)c1OC (configuration not stated)	0.7	1.9	5.3	90.8*	3.0
CCOC(=O)C1=C(CNCCOc2ccc(OC)cc2)NC(=O)NC1c1ccc2c(c1)OCO2 (configuration not stated)	-1.4	2.0	17.1	15.6	0.7
Clc1ccc(Nc2ncnc3ccc(Br)cc23)cc1	1.6	0.7	60.6*	19.7	61.4
Cc1nn(C)cc1C(C(=O)NC1CCCCC1)N(C(=O)Cc1cccs1)c1ccc(Cl)cc1 (configuration not stated)	3.7	3.8	9.1	85.1*	17.8
COc1ccc(/C=C/C(=O)OCC(=O)NCCC2=CCCCC2)cc1S(=O)(=O)N1CCOCC1	1.6	-0.2	0.3	5.8	0.6
CCOC(=O)CSC1=C(C#N)C(c2ccc(Cl)cc2)CC(=O)N1 (configuration not stated)	2.4	0.2	13.3	28.3	3.6
Cc1ccccc1OCCCCCn1ccnc1	-0.3	0.3	4.3	100.3*	1.0
CN(Cc1ccccc1)S(=O)(=O)c1ccc(NC(=S)NC(=O)C2CCCC2)cc1	5.7	0.2	-7.6	14.2	1.2
CCn1nnnc1SCC(=O)Nc1nc(-c2cccs2)cs1	1.7	0.7	19.7	55.0*	35.5
O=C(O)Cc1ccc(C(=O)c2ccccc2F)s1	-0.1	0.2	-17.9	-3.9	1.6
COc1ccc(/C=N/NC(=O)c2nc(-c3ccccc3)n(-c3ccccc3)n2)cc1	8.0	2.0	-19.8	44.5	7.5
Cc1ccc(C)c(N2CCN(C(=O)c3ccc4nc(-c5ccco5)c(-c5ccco5)nc4c3)CC2)c1	6.2	-0.5	-14.0	82.3*	-1.4
CCCOc1ccc(C(=O)NCC2OCCc3ccccc32)cc1OC (configuration not stated)	-0.4	-0.1	0.4	-0.4	4.0
SMILES	RAM network inh	ABCB1 block	WT yeast gro inh	L major viab	ABCG2 inh
Cc1ccc(C)c2[nH]c(=O)c(CN(Cc3ccc4c(c3)OCO4)Cc3nnnn3Cc3ccco3)cc12	3.8	3.6	29.5	58.5*	2.1
O=C(NCc1ccccc1)C1=C[C@@H](c2ccc(Br)cc2)C[C@@H](OCc2ccc(CO)cc2)O1	8.8*	0.9	25.9	54.9*	3.6
Cc1cc(C)c(NC(=S)N(CCCN2CCOCC2)Cc2cccnc2)c(C)c1	2.7	0.2	-4.0	5.6	3.6
CC(C)(C)C(=O)Cn1c(=N)n(Cc2ccccc2)c2ccccc21	1.2	0.5	70.5*	57.7*	1.7
O=C(OCn1ncc(Br)c(Br)c1=O)c1ccc(F)cc1	-0.7	0.8	87.0*	99.8*	0.6
CN(C)S(=O)(=O)c1cc(C(=O)OCCn2cnc3c2c(=O)n(C)c(=O)n3C)ccc1Cl	-0.8	0.0	-12.4	2.2	0.2
CCOC(=O)C1(CCOc2ccccc2)CCN(Cc2cccc(-n3cccn3)c2)CC1	2.1	2.3	24.1	93.0*	2.7
COc1cc(/C=C2/SC(=S)NC2=O)ccc1OS(=O)(=O)c1ccc(C)cc1	6.4	-1.2	73.4*	11.1	-4.9
COc1cc(/C=N/NC(=O)c2ccc(CN3c4cccc5cccc(c45)S3(=O)=O)cc2)cc(OC)c1O	1.9	-0.5	-4.9	-8.4	0.5
O=C(CN1C(=O)NC2(CCCCC2)C1=O)NCc1cccs1	2.3	0.0	-9.9	-1.7	0.0
Cc1ccc(NC(=S)N(Cc2ccc(Br)cc2)Cc2ccc(C(=O)O)cc2)cc1C	3.2	-0.4	67.5*	2.5	-0.8
COc1ccc(-c2nnc3sc(CCN4C(=O)c5ccccc5C4=O)nn23)cc1	9.4*	0.8	3.0	2.2	1.6
COC(=O)c1cc2cc(NS(=O)(=O)c3ccc(C)cc3)ccc2s1	4.6	0.3	0.0	100.3*	1.9
Cc1ccccc1NC(=S)N(Cc1cccs1)C1CCCC1	0.0	-0.3	12.9	20.0	-0.3
Cc1c(C)[n+](=O)c2c(n1[O-])CCCCC2	0.9	0.1	4.0	-5.1	1.2
O=C(NC1CCCc2ccccc21)C(Cc1ccccc1)NS(=O)(=O)c1cccs1 (configuration not stated)	3.8	1.6	-8.2	77.2*	4.3
Cc1cccc(NC(=S)N2CCN(c3ccc(F)cc3)CC2)c1	5.2	0.0	16.3	15.5	-0.1
CC1CCCN(c2ccc(C(=O)Nc3cccnc3)cc2[N+](=O)[O-])C1 (configuration not stated)	2.4	1.1	39.1	23.5	9.8
CC(C)CNC(=O)c1cccc(NC(=O)COc2ccc([N+](=O)[O-])cc2)c1	1.8	1.2	12.8	3.7	11.7
CC1(c2ccc([N+](=O)[O-])c(CS(=O)(=O)c3ccccc3)c2)OCCO1	-0.8	0.4	-4.6	-3.9	4.4
COc1cnc(-c2ccccc2)nc1Oc1ccc(C(C)(C)C)cc1	11.0*	-0.1	25.9	3.6	3.8
